High-throughput results: PubChem BioAssay, The Scripps Research Institute Molecular Screening Center
PAFAH1B3 FP inh: inhibitors of human PAFAH1B3 | Q15102 | recombinant PAFAH1B3, FP-rhodamine probe, fluorescence polarization | inhibition, % at 3.39 µM | actives 0.28% (n = 340,000) | AID 492972;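 active = inhibition above the screen-wide average of all tested compounds plus 3 SD, cut at about 25% in these data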
Target sequence (Q15102 whole entry, looked up): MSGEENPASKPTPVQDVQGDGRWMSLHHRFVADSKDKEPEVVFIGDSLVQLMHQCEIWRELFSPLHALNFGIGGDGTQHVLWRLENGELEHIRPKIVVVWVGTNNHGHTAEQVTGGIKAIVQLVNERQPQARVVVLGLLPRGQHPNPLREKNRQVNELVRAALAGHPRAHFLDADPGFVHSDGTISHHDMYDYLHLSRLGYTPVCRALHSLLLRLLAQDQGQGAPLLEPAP
PAFAH1B2 FP inh: PAFAH1B2 (human) inhibition | actives 1.2% (n = 340,000) | inhibition, % at 3.39 µM | recombinant PAFAH1B2, FP-rhodamine activity probe, fluorescence polarization | AID 492953 | P68402;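 active = inhibition above the mean of all tested compounds plus 3 SD, cut at about 24% in these data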
Target sequence (P68402 whole entry, looked up): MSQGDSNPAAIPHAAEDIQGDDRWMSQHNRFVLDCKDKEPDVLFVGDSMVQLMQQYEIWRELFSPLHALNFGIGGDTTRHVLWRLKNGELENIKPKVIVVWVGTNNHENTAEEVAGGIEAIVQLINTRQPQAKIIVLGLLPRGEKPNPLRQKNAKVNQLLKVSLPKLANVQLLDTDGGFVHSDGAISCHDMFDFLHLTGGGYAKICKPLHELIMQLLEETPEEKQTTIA
PAFAH2 FP inh: PAFAH2 (human) inhibition; inhibition, % at 3.39 µM; recombinant PAFAH2, FP-rhodamine activity probe, fluorescence polarization; actives 0.99% (n = 340,000);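 active = inhibition above the mean over all tested compounds plus 3 SD, cut at about 30% in these data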;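 also: inhibitors block probe labeling of enzyme so polarization drops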
pPAFAH inh: inhibitors of human plasma PAF acetylhydrolase (pPAFAH); Q13093; recombinant pPAFAH, FP-rhodamine probe fluorescence polarization; inhibition, % at 3.39 µM; actives 1.5% (n = 330,000);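 active = inhibition above the mean inhibition across the screen plus 3 SD, cut at about 25% in these data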;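 also: inhibitors block binding of the rhodamine activity-based probe so polarization drops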
RBBP9 inh: inhibitors of human serine hydrolase RBBP9; O75884; recombinant RBBP9, FP-Rh probe fluorescence polarization; actives 0.2% (n = 220,000); AID 1515; inhibition, % at 7.94 µM;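 active = inhibition above the campaign mean of all tested compounds plus 3 SD, cut at about 14% in these data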
Target sequence (O75884 whole entry, looked up): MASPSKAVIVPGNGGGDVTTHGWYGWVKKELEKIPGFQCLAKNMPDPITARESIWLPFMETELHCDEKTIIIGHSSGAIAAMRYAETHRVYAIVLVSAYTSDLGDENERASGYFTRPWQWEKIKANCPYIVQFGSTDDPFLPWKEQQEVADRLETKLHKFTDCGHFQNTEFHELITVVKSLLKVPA
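system = RBBP9 protein | input = RBBP9 at 2.5 µM in dispensed solution, before mixing | measured by = fluorescence polarization (mP), excitation 525 nm, emission 598 nm | incubation = enzyme-compound preincubation 30 min, then probe labeling 45 min, 25 °C | buffer or medium = Tris-NaCl-Pluronic buffer, pH 8.0 | compound = single dose 7.94 µM | also added = FP-Rh probe, 375 nM dispensing solution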
PAFAH2 confirm: PAFAH2 (human) inhibition, confirmed. inhibition, % at 3.39 µM. actives 65% (n = 2,300). shares compounds with PAFAH2 FP inh. recombinant PAFAH2, FP-rhodamine activity probe, fluorescence polarization. AID 493030;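 active = mean inhibition over three repeats above a set limit taken from the earlier primary screen, cut at about 30% in these data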;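 also: inhibitor blocks binding of rhodamine activity probe so polarization falls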
Large screens that a line does not name were inactive (follow-up assays come after a bar, where shown). Most compounds without a hit are left out; they make up all but 2.7% or so of the library.

COc1ccc(/C=C/C(=O)OCC(=O)Nc2cccc(S(=O)(=O)NC3=NCCCCC3)c2)cc1	PAFAH2 FP inh 68 (no result: RBBP9 inh) | PAFAH2 confirm 50
C#CCOc1coc(COC(=O)c2ccccc2)cc1=O	PAFAH2 FP inh 50 (no result: RBBP9 inh) | PAFAH2 confirm 30
Cc1ccc(NC(=O)COC(=O)c2ccco2)cc1	PAFAH2 FP inh 62 | PAFAH2 confirm 53
CCCCc1nnc(NC(=O)CCSc2ccccc2)s1	none
Cc1cc(C)nc(/N=C(\N)Nc2ccc(S(=O)(=O)Nc3nccc(C)n3)cc2)n1	none
CC(=O)N1CCN(c2ccc(NCc3ccco3)cc2)CC1	none (no result: RBBP9 inh)
Cc1ccc(C(=O)Oc2oc(-c3ccco3)nc2C=Nc2ccc(Cl)cc2)cc1	PAFAH2 FP inh 41 | PAFAH2 confirm inactive
Cc1nnsc1C(=O)N/N=C/c1ccccc1	none
COC(=O)c1c(NC(=S)NNC(=O)c2ccc(Cl)s2)sc(C(=O)N(C)C)c1C	PAFAH2 FP inh 50 (no result: RBBP9 inh) | PAFAH2 confirm 41
Cc1cc(NC(=O)COC(=O)c2ccccc2S(=O)(=O)N(C)c2ccccc2)no1	PAFAH2 FP inh 46 | PAFAH2 confirm inactive
O=S(=O)(c1ccccc1)c1ccc(N2CCCCCC2)cc1	none (no result: RBBP9 inh)
CCOc1ccc(C(=O)OCC(=O)Nc2cccc(S(=O)(=O)N3CCCC3)c2)cc1	PAFAH2 FP inh 68 (no result: RBBP9 inh) | PAFAH2 confirm 57
O=C(COC(=O)c1cccs1)Nc1cccc(Cl)c1	PAFAH2 FP inh 91 (no result: RBBP9 inh) | PAFAH2 confirm 89
CCOc1ccc(NC(=O)C2CCCN2C(=O)NC2CCCCC2)cc1 (stereo not given)	none (no result: RBBP9 inh)
O=c1c2c(nc3nc(COc4ccccc4)[nH]n13)CCC2	PAFAH2 FP inh 61 | PAFAH2 confirm 56
Cc1ccsc1C(=O)OCc1nc2ccccc2c(=O)[nH]1	PAFAH2 FP inh 38 | PAFAH2 confirm inactive
Cc1cccc2c(=O)oc(-c3ccccc3Cl)nc12	PAFAH2 FP inh 49 (no result: RBBP9 inh) | PAFAH2 confirm 40
COc1ccc(NC(=O)C2CC2)cc1S(=O)(=O)N1CCOCC1	none (no result: RBBP9 inh)
Cc1cc(C(=O)OCC(=O)Nc2cccc(S(=O)(=O)N(C)C)c2)c(C)o1	PAFAH2 FP inh 45 | PAFAH2 confirm 34
O=C(O)COc1ccccc1/C=N/NC(=O)CSc1nnc(SCc2cccc3ccccc23)s1	none
CCN(CC)S(=O)(=O)c1ccc(O)c(C(=O)OCC(=O)Nc2ccc(OC(F)(F)F)cc2)c1	PAFAH2 FP inh 38 | PAFAH2 confirm inactive
O=C(CN1CC(c2ccccc2)CC1=O)Nc1ccc2c(c1)OCO2 (stereo not given)	PAFAH2 FP inh 32 | PAFAH2 confirm inactive
O=C(COC(=O)/C=C/c1ccccc1[N+](=O)[O-])NC1CCS(=O)(=O)C1 (stereo not given)	none
CCc1ccccc1NC(=O)NC1CCCCC1	none
O=C1CC(=O)N(Cc2cccs2)C(=O)N1	none
OC1C(O)C(O)C(O)C(O)C1O (stereo not given)	none (no result: RBBP9 inh)
CC(=O)Nc1ccc(NC(=O)C(C)O/N=C/c2cccc([N+](=O)[O-])c2)cc1 (stereo not given)	PAFAH2 FP inh 30 | PAFAH2 confirm inactive
O=C(COc1ccccc1F)NC12CC3CC(CC(C3)C1)C2	none
CC1=NN2C(=N)/C(=C\c3ccc(SCc4ccccc4)o3)C(=O)N=C2S1	PAFAH2 FP inh 32 | PAFAH2 confirm 33
CC(OC(=O)c1ccco1)C(=O)Nc1ccc(C(F)(F)F)cc1 (stereo not given)	none (no result: RBBP9 inh)
CCOc1ccccc1OCC(=O)Nc1cc(C)on1	none (no result: RBBP9 inh)
CCOC(=O)c1ccc(NC(=O)CN2C(=O)NC3(CCCCCCC3)C2=O)cc1	none (no result: RBBP9 inh)
C=CCn1c(SCC(=O)N(CC)C2CCS(=O)(=O)C2)nc2ccccc2c1=O (stereo not given)	none
COCc1ccc(-c2c(-c3ccc(OC)cc3)oc(=O)c3cc(OC)c(OC)cc23)cc1	none (no result: RBBP9 inh)
C=CCNc1nc(C(=O)OCC(=O)Nc2cccc(SC)c2)cs1	PAFAH2 FP inh 62 (no result: pPAFAH inh, RBBP9 inh) | PAFAH2 confirm 51
CSc1nc(N)nc(C2CC2)n1	none
COc1ccc(CN(C)CC(=O)Nc2c(C)cccc2C)c(OC)c1	none
O=C1C(Cl)=C(Nc2ccccc2O)C(=O)N1CCc1ccccc1	PAFAH2 FP inh 44 | PAFAH2 confirm 37
C=CCN=C1CC(C)(C)CC(=O)/C1=C(\O)CCCN1C(=O)c2ccccc2C1=O	none
CCOc1ccccc1NS(=O)(=O)c1ccc2c(c1)N(C)CCO2	none (no result: RBBP9 inh)
CN(C)c1cccc(C(=O)OCC(=O)NCc2ccco2)c1	PAFAH2 FP inh 57 | PAFAH2 confirm 44
N#C/C(=C\c1ccc(O)c(O)c1)S(=O)(=O)c1ccccc1	PAFAH2 FP inh 64 | PAFAH2 confirm 49
O=C(C=Cc1ccc2c(c1)OCO2)c1ccccc1	none (no result: pPAFAH inh, RBBP9 inh)
Cc1ccc2[nH]c3ccccc3c(=O)c2c1	none (no result: RBBP9 inh)
CCN(CC)C(=O)CSc1nc2c(sc(=S)n2-c2ccccc2)c(=O)n1-c1ccccc1OC	PAFAH2 FP inh 37 (no result: pPAFAH inh, RBBP9 inh) | PAFAH2 confirm inactive
CSCCC(NC(=O)c1ccc([N+](=O)[O-])cc1Cl)C(=O)OCC(=O)NC(=O)CN1CCCC1=O (stereo not given)	none (no result: RBBP9 inh)
COc1ccc(C(c2c(C)[nH]n(C(N)=S)c2=O)C(C#N)C#N)cc1 (stereo not given)	none
Nc1ccc(C(=O)OCC(=O)Nc2cccc(S(=O)(=O)NC3=NCCCCC3)c2)cc1[N+](=O)[O-]	PAFAH2 FP inh 54 (no result: RBBP9 inh) | PAFAH2 confirm 60
COc1cc2c(cc1OC)-c1cc(OCc3cccnc3)nc(=O)n1CC2	PAFAH2 FP inh 61 (no result: pPAFAH inh) | PAFAH2 confirm 54
Cc1ccc(S(=O)(=O)N2CCCCC2)cc1NC(=O)COC(=O)c1cc[n+]([O-])cc1	none
Cc1csc(CNc2ncnc3ccc(-c4cccnc4)cc23)c1	none (no result: RBBP9 inh)
CCOc1cc(C(=O)OCC(=O)Nc2cc(C)on2)ccc1OCC(C)C	PAFAH2 FP inh 33 | PAFAH2 confirm inactive
Cc1cc(C(=O)COC(=O)c2ccc(O)cc2)c(C)n1-c1ccccc1F	PAFAH2 FP inh 39 | PAFAH2 confirm inactive
Cc1ccc(N2C(=O)CC(Sc3ccccc3C(=O)O)C2=O)cc1 (stereo not given)	PAFAH2 FP inh 92 | PAFAH2 confirm inactive
O=C(NCc1ccc(N2CCCC2=O)cc1)C1CCC(=O)N(Cc2ccccc2F)C1 (stereo not given)	none (no result: RBBP9 inh)
CC(=O)c1cccc(NC(=O)CCc2nnc3ccc(N4CCOCC4)nn23)c1	none (no result: RBBP9 inh)
Cc1ccc2cc(-c3noc(C4CCCCC4)n3)c(=O)[nH]c2c1	PAFAH2 FP inh 47 | PAFAH2 confirm 51
O=C(COC(=O)c1cccnc1Cl)Nc1ccc2c(c1)OCO2	PAFAH2 FP inh 75 | PAFAH2 confirm 60
